This note sets out measurements from ChEMBL document CHEMBL1811763, “Design, syntheses, and kinetic evaluation of 3-(phenylamino)oxazolidine-2,4-diones as potent cytochrome bc₁ complex inhibitors” (Bioorg Med Chem, 2011).

Activity calls are given as the source filed them. The calls are words filed in the database; no cut-off is given here.

Assay [1] is described as follows: Non-competitive inhibition of pig heart succinate-cytochrome c reductase (Electron transport protein complex 2/3) using cytochrome c as substrate by Line-weaverBurk plot analysis. Set-up: species or system Sus scrofa. In short, it runs like this:
(§1)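 Overall succinate→cytochrome c activity of porcine SCR (0.1 nM) was measured at 23 °C in 100 mM PBS pH 7.4, 0.3 mM EDTA and 20 mM succinate. Cytochrome c was varied over 1.16–16.02, with inhibitor at graded levels. Km(cyt c), Vmax and Ki came from double-reciprocal plots, assuming non-competitive inhibition.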

For assay [2], the species on record is Sus scrofa. Nature of the assay: Inhibition of pig heart Succinate-ubiquinone oxidoreductase assessed as decrease of 2,6-dichlorophenolindophenol by spectrophotometer. Summed up: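 Complex II activity within porcine SCR, with succinate and DCIP as substrates. Final concentrations: 100 mM PBS pH 7.4, 0.3 mM EDTA, 20 mM succinate, 53 µM DCIP; adding enzyme starts the reaction. DCIP reduction was followed as absorbance decrease at 600 nm (ε 21 mM⁻¹ cm⁻¹).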

For assay [3], the species on record is Sus scrofa. Put plainly: Ratio Ki for pig heart Cytochrome b-c1 complex to Ki for pig heart succinate-cytochrome c reductase (Electron transport protein complex 2/3).
A short description of assay [4]: Inhibition of pig heart succinate-cytochrome c reductase (Electron transport protein complex 2/3) assessed as increase of cytochrome c by spectrophotometer. On the set-up: species or system Sus scrofa.
For assay [5], the species on record is Sus scrofa. Put plainly: Inhibition of pig heart Succinate-ubiquinone oxidoreductase assessed as decrease of 2,6-dichlorophenolindophenol at 20 uM by spectrophotometer.
For assay [6], the species on record is Sus scrofa. Put plainly: Activity of pig heart succinate-cytochrome c reductase (Electron transport protein complex 2/3) using cytochrome c as substrate by Line-weaverBurk plot analysis. The format is tissue-based. Summed up:
as §1

The species entered for assay [7] is Sus scrofa. Put plainly: Ratio Vmax for pig heart succinate-cytochrome c reductase (Electron transport protein complex 2/3) to Vmax for pig heart Cytochrome b-c1 complex.
Assay [8] is filed under the species Sus scrofa. Nature of the assay: Activity of pig heart Cytochrome b-c1 complex using DBH2 as substrate by Line-weaverBurk plot analysis. Summed up: (§2)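 Porcine SCR preparation (0.1 nM) as the bc1 source, at 23 °C in 100 mM PBS pH 7.4, 0.3 mM EDTA and 750 lauryl maltoside. Substrates were 100 oxidized cytochrome c and DBH₂ varied over 20–200. Cytochrome c reduction was followed with and without inhibitor. Km(DBH₂), Vmax and Ki came from double-reciprocal plots, assuming competitive inhibition.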

The nature of assay [9]: Competitive inhibition of pig heart Cytochrome b-c1 complex using DBH2 as substrate in absence of lauryl maltoside by Line-weaverBurk plot analysis. Set-up: species or system Sus scrofa.
The nature of assay [10]: Competitive inhibition of pig heart Cytochrome b-c1 complex using DBH2 as substrate in presence of lauryl maltoside by Line-weaverBurk plot analysis. On the set-up: species or system Sus scrofa. Summed up:
as §2

The species named for assay [11] is Sus scrofa. Put plainly: Inhibition of pig heart Cytochrome b-c1 complex assessed as oxidation of DBH2 by spectrophotometer. In short, it runs like this: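 Porcine SCR preparation at 0.1 nM, reaction with 100 µM oxidized cytochrome c and 100 µM DBH2 in 100 mM PBS (pH 7.4), 0.3 mM EDTA; run at 23 °C both without and with 750 µM lauryl maltoside. For kinetics, DBH2 was varied over 20–200 µM with 0–5000 nM inhibitor, and Ki was fitted on a competitive model. DBH2 concentration was set from A288–A320.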

Assay [12] in a line: Competitive inhibition of pig heart Cytochrome b-c1 complex using DBH2 as substrate by Line-weaverBurk plot analysis. On the set-up: species or system Sus scrofa. Summed up:
as §2

The IC50 is the concentration that inhibits the measured activity by half. By Ki is commonly meant the dissociation constant of the complex between target and ligand, obtained from inhibition or displacement. Lower therefore signals a stronger hold on the target. A word on the Km: it is the concentration of substrate that gives half-maximal velocity. The term Vmax denotes the top rate of the reaction or transport when substrate is in excess. Turning to `CC1(c2ccc(Oc3ccccc3)cc2)OC(=O)N(Nc2ccc(Br)cc2)C1=O` (centres undefined), the IC50 in [1] stood at 9.03 nM; in assay [4], 9.44 nM; in assay [9], 337 nM; in assay [10] it was 1050 nM. The inhibition constant Ki in assay [1] is 9.44 nM; in assay [12] it was 329 nM. The inhibition result in the assay listed under Sus scrofa [2] and in the assay filed under Sus scrofa [5] was “inactive” in each case. Besides, in the assay filed under Sus scrofa [3], the Ratio Ki was 35. Moreover, the results for the Km in the assay filed under Sus scrofa [6] and in the assay listed under Sus scrofa [8] were 4.45 µM and 78 µM, respectively. The values for the Vmax in the assay filed under Sus scrofa [6] and in the assay filed under Sus scrofa [8] were 0.0081 µM/s and 0.0574 µM/s, respectively. The Ratio in the assay listed under Sus scrofa [7] stood at 0.14. In the assay filed under Sus scrofa [11], the inhibition result was “Active”.

Regarding `CC1(c2ccc(Oc3ccccc3)cc2)OC(=O)N(Nc2ccc(C#N)cc2)C1=O` (centres undefined), the inhibition result in the assay filed under Sus scrofa [2] is “inactive”. The IC50 in [4] stood at 275 nM. Besides, the inhibition entry in the assay filed under Sus scrofa [11] is “Active”.

For `Cc1ccc(NN2C(=O)OC(C)(c3ccc(Oc4ccccc4)cc3)C2=O)c(C)c1` (centres undefined), in the assay filed under Sus scrofa [2], the inhibition entry is “inactive”. In addition, the IC50 in assay [4] was found to be 15.9 nM. Besides, the inhibition result in the assay filed under Sus scrofa [11] was “Active”.

`CC1(c2ccc(Br)nc2)OC(=O)N(Nc2ccc(Br)cc2)C1=O` (centres undefined): the inhibition entry in the assay filed under Sus scrofa [2] is “inactive”. The IC50 in assay [4] was greater than 1000 nM. Further, the inhibition entry in the assay filed under Sus scrofa [11] was “Active”.

Take `Cc1cccc(C)c1NN1C(=O)OC(C)(c2ccc(Oc3ccccc3)cc2)C1=O` (centres undefined): in the assay filed under Sus scrofa [2], the inhibition entry is “inactive”. Besides, the IC50 in assay [4] was found to be 1520 nM. Further, in the assay listed under Sus scrofa [11], the inhibition result is “Active”.

Take `CC1(c2ccc(Br)nc2)OC(=O)N(Nc2ccc(Cl)cc2)C1=O` (centres undefined): in the assay filed under Sus scrofa [2], the inhibition result was “inactive”. Besides, the IC50 in assay [4] was greater than 1000 nM. Further, the inhibition entry in the assay filed under Sus scrofa [11] is “Active”.

For the compound `CC1(c2ccc(Oc3ccccc3)cc2)OC(=O)N(Nc2ccc(F)cc2Br)C1=O` (centres undefined), the inhibition entry in the assay listed under Sus scrofa [2] is “inactive”. Further, in assay [4], the IC50 was 60 nM. The inhibition result in the assay listed under Sus scrofa [11] was “Active”.

Regarding `CC1(c2ccc(Br)nc2)OC(=O)N(Nc2ccc([N+](=O)[O-])cc2)C1=O` (centres undefined), the inhibition entry in the assay listed under Sus scrofa [2] is “inactive”. In assay [4], the half-maximal inhibitory concentration (IC50) was greater than 1000 nM. Moreover, the inhibition result in the assay listed under Sus scrofa [11] was “Active”.

Regarding `Cc1cccc(C)c1NN1C(=O)OC(C)(c2ccc(Br)nc2)C1=O` (centres undefined), the inhibition result in the assay filed under Sus scrofa [2] was “inactive”. Besides, the IC50 in [4] is greater than 1000 nM. Also, the inhibition result in the assay filed under Sus scrofa [11] is “Active”.

As to `Cc1ccc(NN2C(=O)OC(C)(c3ccc(Br)nc3)C2=O)c(C)c1` (centres undefined), the inhibition entry in the assay listed under Sus scrofa [2] is “inactive”. In addition, the half-maximal inhibitory concentration (IC50) in [4] was greater than 1000 nM. The inhibition result in the assay listed under Sus scrofa [11] is “Active”.

For the compound `CC1(c2ccc(Oc3ccccc3)cc2)OC(=O)N(Nc2ccc(C(F)(F)F)cc2)C1=O` (centres undefined), the inhibition entry in the assay filed under Sus scrofa [2] was “inactive”. In addition, the half-maximal inhibitory concentration (IC50) in assay [4] is 63.3 nM. For the same compound, the inhibition result in the assay filed under Sus scrofa [11] was “Active”.

Consider `CC1(c2ccc(Br)nc2)OC(=O)N(Nc2ccc(C(F)(F)F)cc2)C1=O` (centres undefined), for which the inhibition entry in the assay listed under Sus scrofa [2] was “inactive”. In addition, the IC50 in assay [4] was greater than 1000 nM. Further, the inhibition result in the assay filed under Sus scrofa [11] is “Active”.

`CC1(c2ccc(Br)nc2)OC(=O)N(Nc2ccc(F)cc2Br)C1=O` (centres undefined): in the assay listed under Sus scrofa [2], the inhibition result was “inactive”. Also, the concentration for half-maximal inhibition (IC50) in assay [4] was greater than 1000 nM. Also, the inhibition entry in the assay listed under Sus scrofa [11] was “Active”.

With `CC1(c2ccc(Oc3ccccc3)cc2)OC(=O)N(Nc2ccc(C(=O)O)cc2)C1=O` (centres undefined), the inhibition entry in the assay listed under Sus scrofa [2] was “inactive”. For the same compound, in [4], the concentration for half-maximal inhibition (IC50) worked out at 5310 nM. Further, the inhibition result in the assay filed under Sus scrofa [11] is “Active”.

With `CC1(c2ccc(Oc3ccccc3)cc2)OC(=O)N(Nc2ccccc2)C1=O` (centres undefined), the IC50 in assay [1] was 4.78 nM; in [4], 3.62 nM; in [9], 48.2 nM; in assay [10], 142 nM. In addition, the inhibitory constant (Ki) was determined as 3.62 nM in assay [1] and 51.4 nM in [12]. Besides, the Ratio Ki in the assay filed under Sus scrofa [3] amounted to 15. Moreover, the inhibition result in the assay filed under Sus scrofa [5] was “inactive”. Moreover, the Michaelis-Menten constant (Km) in the assay filed under Sus scrofa [6] was 4.47 µM; in the assay filed under Sus scrofa [8], 66.2 µM. Also, the maximal velocity (Vmax) was determined as 0.0081 µM/s in the assay filed under Sus scrofa [6] and 0.0598 µM/s in the assay listed under Sus scrofa [8].

`COc1ccc(NN2C(=O)OC(C)(c3ccc(Oc4ccccc4)cc3)C2=O)cc1` (centres undefined): the inhibition entry in the assay listed under Sus scrofa [2] is “inactive”. The half-maximal inhibitory concentration (IC50) in [4] worked out at 57.9 nM. Besides, the inhibition entry in the assay filed under Sus scrofa [11] was “Active”.

Regarding `CO/C=C(/C(=O)OC)c1ccccc1Oc1cc(Oc2ccccc2C#N)ncn1` [AZOXYSTROBIN], the IC50 in assay [1] stood at 291 nM; in [9], 435 nM; in [10] it was 527 nM. The Ki was found to be 295 nM in assay [1] and 204 nM in assay [12]. For the same compound, the results for the Km in the assay listed under Sus scrofa [6] and in the assay listed under Sus scrofa [8] were 4.37 µM and 72.1 µM, respectively. For the same compound, the results for the maximum rate (Vmax) in the assay filed under Sus scrofa [6] and in the assay filed under Sus scrofa [8] were 0.0099 µM/s and 0.0528 µM/s, respectively.

With `CC1(c2ccc(Oc3ccccc3)cc2)OC(=O)N(Nc2cccc(C(=O)O)c2)C1=O` (centres undefined), the inhibition entry in the assay filed under Sus scrofa [2] is “inactive”. Also, in [4], the IC50 turned out to be 24 nM. For the same compound, the inhibition result in the assay listed under Sus scrofa [11] is “Active”.

Turning to `CC1(c2ccc(Br)nc2)OC(=O)N(Nc2ccccc2)C1=O` (centres undefined), the inhibition entry in the assay filed under Sus scrofa [2] is “inactive”. Also, the concentration for half-maximal inhibition (IC50) in assay [4] is greater than 1000 nM. In addition, the inhibition result in the assay filed under Sus scrofa [11] was “Active”.

Regarding `COc1ccc(NN2C(=O)OC(C)(c3ccc(Br)nc3)C2=O)cc1` (centres undefined), in the assay listed under Sus scrofa [2], the inhibition entry was “inactive”. Besides, the IC50 in assay [4] is greater than 1000 nM. For the same compound, the inhibition entry in the assay listed under Sus scrofa [11] is “Active”.

Consider `CC1(c2ccc(Oc3ccccc3)cc2)OC(=O)N(Nc2ccc(Cl)cc2)C1=O` (centres undefined), for which the inhibition entry in the assay listed under Sus scrofa [2] was “inactive”. The IC50 in assay [4] came to 18.8 nM. Also, in the assay filed under Sus scrofa [11], the inhibition entry is “Active”.

With `Cc1ccc(NN2C(=O)OC(C)(c3ccc(Br)nc3)C2=O)cc1` (centres undefined), the inhibition entry in the assay filed under Sus scrofa [2] was “inactive”. Moreover, in assay [4], the IC50 was greater than 1000 nM. In addition, the inhibition entry in the assay filed under Sus scrofa [11] was “Active”.

Turning to `Cc1ccc(NN2C(=O)OC(C)(c3ccc(Oc4ccccc4)cc3)C2=O)cc1` (centres undefined), in the assay listed under Sus scrofa [2], the inhibition result is “inactive”. Moreover, the concentration for half-maximal inhibition (IC50) in assay [4] was 23.8 nM. Besides, the inhibition result in the assay listed under Sus scrofa [11] was “Active”.

For the compound `CC1(c2ccc(Br)nc2)OC(=O)N(Nc2ccc(C#N)cc2)C1=O` (centres undefined), the inhibition entry in the assay filed under Sus scrofa [2] was “inactive”. Also, the half-maximal inhibitory concentration (IC50) in [4] is greater than 1000 nM. For the same compound, in the assay filed under Sus scrofa [11], the inhibition result was “Active”.
